Measured values reported in ChEMBL document CHEMBL4145619, “Computer-Assisted Discovery of Retinoid X Receptor Modulating Natural Products and Isofunctional Mimetics” (J Med Chem, 2018).
Activity calls are given as the source filed them. No cut-off for these calls is given here.

Columns and labels:
Type in all cases: cell-based
[1] = biological target: T1, Oxysterols receptor LXR-alpha (Homo sapiens) (UniProt Q13133); experiment: Transactivation of human Gal4-fused LXRalpha LBD expressed in HEK293T cells at 30 uM after 12 to 14 hrs by dual-glo luciferase assay
T1 sequence (whole entry): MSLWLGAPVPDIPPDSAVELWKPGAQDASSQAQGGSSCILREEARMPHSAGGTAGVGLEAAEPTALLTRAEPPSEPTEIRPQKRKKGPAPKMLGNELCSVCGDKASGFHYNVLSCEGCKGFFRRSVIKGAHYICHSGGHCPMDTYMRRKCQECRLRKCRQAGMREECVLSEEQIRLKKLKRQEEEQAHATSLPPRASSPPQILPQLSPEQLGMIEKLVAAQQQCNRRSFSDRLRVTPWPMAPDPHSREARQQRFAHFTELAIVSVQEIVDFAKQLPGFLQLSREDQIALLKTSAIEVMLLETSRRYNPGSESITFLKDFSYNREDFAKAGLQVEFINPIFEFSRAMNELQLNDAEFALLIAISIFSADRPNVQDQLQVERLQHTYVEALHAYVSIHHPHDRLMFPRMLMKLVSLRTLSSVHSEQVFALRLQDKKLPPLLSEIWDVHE
Method in brief: (§1)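 Single-concentration selectivity profiling in Gal4-hybrid reporter gene assays in HEK293T cells. Each nuclear receptor construct (RAR, PPAR, LXR, FXR, CAR, VDR, PXR, RXR) was tested at 30 μM.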

[2] = biological target: Retinoid X receptor (Homo sapiens) (UniProt P28702+P48443+P19793); experiment: Transactivation of RXR in human HepG2 cells assessed as induction of ABCA1 mRNA expression at 30 uM after 8 hrs by qRT-PCR analysis
Chain of Retinoid X receptor (Homo sapiens) (P19793 whole entry, looked up): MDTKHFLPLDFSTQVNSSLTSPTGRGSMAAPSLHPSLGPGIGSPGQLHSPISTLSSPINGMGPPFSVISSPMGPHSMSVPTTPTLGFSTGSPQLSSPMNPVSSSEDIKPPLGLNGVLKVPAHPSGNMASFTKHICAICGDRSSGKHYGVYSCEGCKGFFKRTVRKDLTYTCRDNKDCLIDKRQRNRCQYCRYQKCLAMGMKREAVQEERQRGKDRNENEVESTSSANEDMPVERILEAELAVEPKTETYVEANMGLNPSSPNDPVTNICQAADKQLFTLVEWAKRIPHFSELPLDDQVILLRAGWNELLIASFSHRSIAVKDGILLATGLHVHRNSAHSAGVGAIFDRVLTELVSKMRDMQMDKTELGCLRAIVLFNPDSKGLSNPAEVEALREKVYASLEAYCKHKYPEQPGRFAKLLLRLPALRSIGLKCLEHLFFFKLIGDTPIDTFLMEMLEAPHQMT
Chain of Retinoid X receptor (Homo sapiens) (P28702 whole entry, looked up): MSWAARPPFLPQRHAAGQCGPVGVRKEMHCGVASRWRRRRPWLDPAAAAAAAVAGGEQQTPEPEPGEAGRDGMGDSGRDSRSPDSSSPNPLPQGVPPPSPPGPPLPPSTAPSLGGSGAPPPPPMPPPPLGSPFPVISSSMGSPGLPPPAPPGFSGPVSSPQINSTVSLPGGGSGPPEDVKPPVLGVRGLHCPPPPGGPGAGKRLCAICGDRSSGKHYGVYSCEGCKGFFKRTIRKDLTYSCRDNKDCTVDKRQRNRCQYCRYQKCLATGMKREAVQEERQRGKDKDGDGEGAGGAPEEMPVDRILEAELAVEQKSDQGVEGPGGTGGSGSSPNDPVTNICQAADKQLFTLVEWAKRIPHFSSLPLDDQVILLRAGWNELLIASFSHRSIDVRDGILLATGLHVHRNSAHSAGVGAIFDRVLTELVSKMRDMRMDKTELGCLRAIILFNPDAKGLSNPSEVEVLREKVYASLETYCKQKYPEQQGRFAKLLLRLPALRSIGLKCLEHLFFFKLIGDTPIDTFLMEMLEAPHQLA
Chain of Retinoid X receptor (Homo sapiens) (P48443 whole entry, looked up): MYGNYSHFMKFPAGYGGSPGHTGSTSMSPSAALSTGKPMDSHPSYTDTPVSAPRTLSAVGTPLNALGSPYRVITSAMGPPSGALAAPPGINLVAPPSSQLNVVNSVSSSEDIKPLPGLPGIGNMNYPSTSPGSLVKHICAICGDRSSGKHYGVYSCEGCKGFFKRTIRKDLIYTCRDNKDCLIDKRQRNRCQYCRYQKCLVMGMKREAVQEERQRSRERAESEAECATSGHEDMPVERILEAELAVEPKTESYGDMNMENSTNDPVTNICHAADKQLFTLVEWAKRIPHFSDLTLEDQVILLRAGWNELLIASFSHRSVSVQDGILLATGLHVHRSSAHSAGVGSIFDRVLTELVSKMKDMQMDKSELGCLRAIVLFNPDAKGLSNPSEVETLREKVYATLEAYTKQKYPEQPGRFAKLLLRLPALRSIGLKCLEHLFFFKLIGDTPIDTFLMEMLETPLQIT
Method in brief: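 HepG2 cells were treated and ABCA1 or ApoE mRNA levels measured. Results are given as mean fold induction versus 0.1% DMSO vehicle ± SEM, n = 3. Significance was set at p < 0.05, 0.01 or 0.001.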

[3] = biological target: T2, Bile acid receptor (Homo sapiens) (UniProt Q96RI1); experiment: Transactivation of human Gal4-fused FXR LBD expressed in HEK293T cells at 30 uM after 12 to 14 hrs by dual-glo luciferase assay; method in brief: as §1
T2 sequence (whole entry): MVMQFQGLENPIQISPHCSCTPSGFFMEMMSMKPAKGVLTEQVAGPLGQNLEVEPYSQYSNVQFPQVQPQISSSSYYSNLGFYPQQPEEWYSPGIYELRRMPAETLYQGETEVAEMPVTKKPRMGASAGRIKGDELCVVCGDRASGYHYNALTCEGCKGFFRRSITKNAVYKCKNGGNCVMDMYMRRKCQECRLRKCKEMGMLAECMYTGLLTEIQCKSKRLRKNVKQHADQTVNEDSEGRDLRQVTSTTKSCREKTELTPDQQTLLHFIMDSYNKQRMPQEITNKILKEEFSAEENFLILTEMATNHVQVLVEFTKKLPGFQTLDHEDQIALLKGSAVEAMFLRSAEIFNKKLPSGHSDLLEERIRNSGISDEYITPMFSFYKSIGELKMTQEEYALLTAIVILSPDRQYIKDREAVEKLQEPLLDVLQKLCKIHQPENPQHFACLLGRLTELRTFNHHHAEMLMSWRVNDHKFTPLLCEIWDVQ

[4] = biological target: T3, Nuclear receptor subfamily 1 group I member 3 (Homo sapiens, UniProt Q14994); experiment: Transactivation of human Gal4-fused CAR LBD expressed in HEK293T cells at 30 uM after 12 to 14 hrs by dual-glo luciferase assay; method in brief: as §1
T3 sequence (Q14994 whole entry): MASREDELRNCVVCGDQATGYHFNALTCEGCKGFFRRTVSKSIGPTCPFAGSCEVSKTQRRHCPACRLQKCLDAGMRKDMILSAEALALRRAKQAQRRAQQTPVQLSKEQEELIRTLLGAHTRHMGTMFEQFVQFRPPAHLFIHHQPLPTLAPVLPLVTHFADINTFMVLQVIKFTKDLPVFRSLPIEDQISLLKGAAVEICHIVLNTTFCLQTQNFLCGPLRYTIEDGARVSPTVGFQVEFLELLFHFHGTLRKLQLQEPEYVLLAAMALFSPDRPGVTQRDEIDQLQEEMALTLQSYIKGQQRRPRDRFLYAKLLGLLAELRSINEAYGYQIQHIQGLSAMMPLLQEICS

[5] = biological target: T4, Retinoic acid receptor beta (Homo sapiens) (UniProt P10826); experiment: Transactivation of human Gal4-fused RARbeta LBD expressed in HEK293T cells at 30 uM after 12 to 14 hrs by dual-glo luciferase assay; method in brief: as §1
T4 sequence (whole entry): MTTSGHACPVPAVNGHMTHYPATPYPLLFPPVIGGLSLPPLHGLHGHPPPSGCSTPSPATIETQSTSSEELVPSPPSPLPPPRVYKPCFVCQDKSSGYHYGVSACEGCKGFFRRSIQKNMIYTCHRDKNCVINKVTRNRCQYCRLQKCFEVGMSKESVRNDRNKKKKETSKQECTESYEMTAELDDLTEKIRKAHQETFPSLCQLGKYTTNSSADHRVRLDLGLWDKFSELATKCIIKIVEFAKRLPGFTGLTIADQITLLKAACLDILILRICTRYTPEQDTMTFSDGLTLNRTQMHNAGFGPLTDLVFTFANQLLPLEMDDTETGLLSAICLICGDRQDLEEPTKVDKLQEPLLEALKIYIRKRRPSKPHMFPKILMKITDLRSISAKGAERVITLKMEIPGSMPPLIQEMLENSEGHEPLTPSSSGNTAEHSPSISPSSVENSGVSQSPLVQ

[6] = tested on: HepG2; experiment: Cytotoxicity against human HepG2 cells assessed as reduction in cell viability up to 100 uM after 48 hrs by WST1 assay; settings: hepg2, 48 h
[7] = biological target: T5, Retinoic acid receptor alpha (Homo sapiens) (UniProt P10276); experiment: Transactivation of human Gal4-fused RARalpha LBD expressed in HEK293T cells at 30 uM after 12 to 14 hrs by dual-glo luciferase assay; method in brief: as §1
T5 sequence (whole entry): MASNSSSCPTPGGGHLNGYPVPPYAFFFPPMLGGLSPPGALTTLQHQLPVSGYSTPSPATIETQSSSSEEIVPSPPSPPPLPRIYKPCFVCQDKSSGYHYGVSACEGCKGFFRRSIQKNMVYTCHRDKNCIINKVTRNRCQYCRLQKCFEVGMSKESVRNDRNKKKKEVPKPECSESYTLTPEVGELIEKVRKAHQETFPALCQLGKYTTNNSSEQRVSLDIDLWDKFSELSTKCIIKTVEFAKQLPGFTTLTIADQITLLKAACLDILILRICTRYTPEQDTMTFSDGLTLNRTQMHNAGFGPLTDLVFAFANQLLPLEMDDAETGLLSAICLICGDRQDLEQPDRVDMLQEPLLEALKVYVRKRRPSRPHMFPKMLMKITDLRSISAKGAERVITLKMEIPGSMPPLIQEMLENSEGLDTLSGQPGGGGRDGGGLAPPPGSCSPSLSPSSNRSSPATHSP

In the case of `CC1=C2[C@H](/C=C(\C)C(=O)O)CC[C@@H](C)[C@H]2CC1` [VALERENIC ACID], the Activity [1] is reported as “inactive”, the Activity [2] is reported as “Active” and the Activity [3] is reported as “inactive”. The Activity [4] was “Not Active”, the Activity [5] was “inactive” and the Activity [6] was “Non-Toxic”. For the same molecule, the Activity [7] was “inactive”.
